PMC4873422 (Molecular cancer therapeutics, 2016)

Tests used:
Type in all cases: cell-based, human
Pa03C cells = test: Monolayer proliferation assay; conditions: tumor cells (Pa03C), 72 h
Summary of the method: (§1)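 Monolayers were grown in DMEM with 10% serum at 37 °C, 5% CO2. Seeding was Pa03C tumor cells 2,000–3,000/well, EGFP-expressing CAF19 fibroblasts 4,000/well, or tumor plus CAFs at a 2:1 ratio. Test compound was added 24 h after seeding, and viability was read 72 h later. Dose-response data are Avg+SE, n=3–4. The 50% value came from a linear-regression fit at 50% survival.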

CAF19 cells = test: Monolayer proliferation assay; conditions: CAFs (CAF19), 72 h
Summary of the method: as §1

Pa03C + CAF19 co-culture = test: Monolayer proliferation assay; conditions: 2:1 tumor:CAF co-culture, 72 h
Summary of the method: as §1

[1] = system: p-STAT3 (Y705) in Pa03C cells; test: Immunoblot of p-STAT3; conditions: 10 μM, 4 hr pre-treatment, IL-6 25 ng/mL 15 min
Panc10.05 cells = test: Cell viability / proliferation screen; conditions: 72 h, Avg ± SE, n=4–5
Summary of the method: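 Panc10.05 patient-derived PDAC cells (STR-verified) were grown in DMEM with 10% serum at 37 °C, 5% CO2. Monolayers were seeded at 2,000–3,000 cells/well, and test compound was added 24 h after seeding. MTS tetrazolium read-out was taken 72 h later. Data from 4–5 repeats were pooled, and ED50 was taken from a linear-regression fit where percent survival equalled 50%.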

| SMILES | IC50 (Pa03C cells) [µM] | IC50 (CAF19 cells) [µM] | IC50 (Pa03C + CAF19 co-culture) [µM] | phosphorylation of STAT3 at Y705 [1] | ED50 (Panc10.05 cells) [µM] |
| --- | --- | --- | --- | --- | --- |
| CN(CC(=O)N(Cc1ccc(C2CCCCC2)cc1)c1ccc(C(=O)O)c(O)c1)S(=O)(=O)c1c(F)c(F)c(F)c(F)c1F [BP-1-102] | 19.1 ± 0.9 | 15.2 ± 2.7 | 16.4 ± 0.6 | inhibited phosphorylation of STAT3 at Y705 |  |
| CN(CC(=O)N(Cc1ccc(C2CCCCC2)cc1)c1ccc(C(=O)O)cc1)S(=O)(=O)c1c(F)c(F)c(F)c(F)c1F [SH-4-54] | 9.2 ± 1.7 | 7.6 ± 0.9 | 11.8 ± 1.1 | inhibited phosphorylation of STAT3 at Y705 | 8.7 ± 1.9 |
